Results published in the array DNA melting data of Ke et al. (doi:10.1101/2024.01.08.574731).

Tests used:
[1] = folding enthalpy; higher = less favourable; fluorescence melt of hairpins on a sequencing array, two-state fit; conditions: sodium 0.088 M
Summary of the method: (§1)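 Melting temperature and folding enthalpy were derived from bootstrapped two-state fits. The fitted temperatures were raised by 9.35 °C to agree with UV melts, and four replicates were combined by inverse variance. The underlying data were Cy3 fluorescence images of library hairpins, with annealed Cy3 and quencher oligos, on a sequenced MiSeq flow cell in 50 mM Na-HEPES pH 8.0, 25 mM NaCl, taken in 2.5 °C steps up to 60 °C, normalised to pre-quench Cy3 and to control constructs.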

[2] = melting temperature; fluorescence melt of hairpins on a sequencing array, two-state fit, raised by 9.35 °C to match UV melts; conditions: sodium 0.088 M
Summary of the method: as §1

Row | Sequence | folding enthalpy [1] | Tm [2]
1 | GGACAGAAATGTCC (((((....))))) | -25.9 kcal/mol | 53.2 °C
2 | GGACAGCCGAAAGGCTCC (((..(((....)))))) | -7.98 kcal/mol | 31.2 °C
3 | GGACAGGAAACTGTCC ((((((....)))))) | -43 kcal/mol | 62.8 °C
4 | GGACAGGGAAACCCGTCC ((((.((....)).)))) | -34.1 kcal/mol | 50.8 °C
5 | GGACAGGGAAACCTGTTC (.(((((....))))).) | -22.9 kcal/mol | 50 °C
6 | GGACATACGAAAGTATCC (((..(((....)))))) | -10.9 kcal/mol | 26.8 °C
7 | GGACATGCGAAAGCATCC (((..(((....)))))) | -10.8 kcal/mol | 28.6 °C
8 | GGACCACGAAAGTGCTCC (((.(((....))).))) | -25.9 kcal/mol | 41.5 °C
9 | GGACCAGGAAACCAGTCC ((((..(....)..)))) | -20.3 kcal/mol | 33.9 °C
10 | GGACCAGGAAACCGGTCC (((((.(....).))))) | -35.3 kcal/mol | 54.6 °C
11 | GGACCAGGAAACTGGCCC ((.((((....)))).)) | -35.4 kcal/mol | 52.3 °C
12 | GGACCAGGAAACTGGTCC (((((((....))))))) | -32.4 kcal/mol | 68.1 °C
13 | GGACCCCGAAAGGGCTCC (((.(((....))).))) | -16.3 kcal/mol | 48.6 °C
14 | GGACCCGAAAGGGCTCC ((((((....))).))) | -23.1 kcal/mol | 58.6 °C
15 | GGACCCGAAAGGGGGTCC ((((((....)))..))) | -27.1 kcal/mol | 63.8 °C
16 | GGACCCGAAAGGGTGTCC ((((((....)))..))) | -14 kcal/mol | 47.1 °C
17 | GGACCCGAAAGGGTTTCC ((((((....)))..))) | -8.05 kcal/mol | 37.1 °C
18 | GGACCCGGAAACGAGCCC ((.(.((....)).).)) | -16 kcal/mol | 30.2 °C
19 | GGACCCGGAAACGAGTCC ((((.((....)).)))) | -32.4 kcal/mol | 49.3 °C
20 | GGACCGCGAAAGCGCTCC (((.(((....))).))) | -16.2 kcal/mol | 46.8 °C
21 | GGACCGCGAAAGCGTCC (((.(((....)))))) | -17.1 kcal/mol | 59.6 °C
22 | GGACCGGGAAACCGGCCC ((.((((....)))).)) | -19.9 kcal/mol | 57.9 °C
23 | GGACCTCGAAAGAGTCC (((.(((....)))))) | -32.7 kcal/mol | 49.8 °C

Row | Sequence | folding enthalpy [1] | Tm [2]
24 | GGACCTGGAAACAGGCCC ((.((((....)))).)) | -25.8 kcal/mol | 52.7 °C
25 | GGACCTGGAAACAGGTCC (((((((....))))))) | -28.2 kcal/mol | 68.7 °C
26 | GGACCTGGAAACAGGTTC (.(((((....))))).) | -27.5 kcal/mol | 52.7 °C
27 | GGACCTGGAAACGGGTTC (.(((.(....).))).) | -26.6 kcal/mol | 38.6 °C
28 | GGACGAGGAAACTCGTCC (((((((....))))))) | -44.4 kcal/mol | 68.8 °C
29 | GGACGAGGAAACTCGTTC (.(((((....))))).) | -32.5 kcal/mol | 51.6 °C
30 | GGACGAGGAAACTTGTCC ((((.((....)).)))) | -43.5 kcal/mol | 50.7 °C
31 | GGACGCCGAAAGGCCTCC (((.(((....))).))) | -19.1 kcal/mol | 44.5 °C
32 | GGACGCGAAAGCGGTCC ((((((....))).))) | -21.2 kcal/mol | 68.8 °C
33 | GGACGCGGAAACACGTCC (((((.(....).))))) | -38.9 kcal/mol | 54.8 °C
34 | GGACGGCGAAAGCCATCC (((.(((....))).))) | -23.7 kcal/mol | 50 °C
35 | GGACGGCGAAAGCCCTCC (((.(((....))).))) | -20.5 kcal/mol | 41.4 °C
36 | GGACGGGCGAAAGCCTCC (((..(((....)))))) | -10.5 kcal/mol | 33.7 °C
37 | GGACGGGGAAACCCGCCC ((.((((....)))).)) | -34.1 kcal/mol | 58.7 °C
38 | GGACGGGGAAACTCGTCC (((((.(....).))))) | -41 kcal/mol | 58 °C
39 | GGACGTCCGAAAGGATCC (((..(((....)))))) | -14.9 kcal/mol | 25.8 °C
40 | GGACGTGGAAACACATCC (((.(((....))).))) | -25.9 kcal/mol | 41.1 °C
41 | GGACGTGGAAACATGTCC ((((.((....)).)))) | -38.5 kcal/mol | 53.7 °C
42 | GGACTAGAAATAGTCC ((((((....)))))) | -33 kcal/mol | 52.9 °C
43 | GGACTCCGAAAGGACTCC (((.(((....))).))) | -21.1 kcal/mol | 39.2 °C
44 | GGACTCGAAAGAGGTCC ((((((....))).))) | -35.2 kcal/mol | 52.4 °C
45 | GGACTCGAAAGAGTTCC ((((((....))).))) | -21.2 kcal/mol | 50.3 °C
46 | GGACTGCGAAAGCAATCC (((.(((....))).))) | -12.7 kcal/mol | 47.8 °C

Row | Sequence | folding enthalpy [1] | Tm [2]
47 | GGACTTGGAAACAAGTTC (.(((((....))))).) | -29.8 kcal/mol | 47.5 °C
48 | GGAGACGAAAGTCAGTCC ((((((....)))..))) | -13.6 kcal/mol | 31.6 °C
49 | GGAGACGAAAGTCCTCC ((((((....))).))) | -25 kcal/mol | 48.7 °C
50 | GGAGACGAAAGTCGTCC ((((((....))).))) | -14.3 kcal/mol | 49.5 °C
51 | GGAGACGAAAGTCTATCC ((((((....)))..))) | -12.5 kcal/mol | 32.8 °C
52 | GGAGACGAAAGTCTCTCC ((((((....)))..))) | -9.83 kcal/mol | 54.5 °C
53 | GGAGACGAAAGTCTTTCC ((((((....)))..))) | -10.9 kcal/mol | 32.6 °C
54 | GGAGACGGAAACATCTCC (((((.(....).))))) | -31.8 kcal/mol | 39.5 °C
55 | GGAGACGGAAACGTCCCC ((.((((....)))).)) | -20.1 kcal/mol | 49.2 °C
56 | GGAGACGGAAACGTTTCC (((.(((....))).))) | -30.3 kcal/mol | 49.5 °C
57 | GGAGAGGGAAACCTCCCC ((.((((....)))).)) | -16.2 kcal/mol | 39.9 °C
58 | GGAGAGGGAAACCTCTCC (((((((....))))))) | -46.6 kcal/mol | 63.3 °C
59 | GGAGATGGAAACATCTTC (.(((((....))))).) | -26.2 kcal/mol | 44.6 °C
60 | GGAGCACGAAAGTGTTCC (((.(((....))).))) | -39.8 kcal/mol | 58.8 °C
61 | GGAGCCCCGAAAGGGTCC (((..(((....)))))) | -20.4 kcal/mol | 47.4 °C
62 | GGAGCCGGAAACGGCCCC ((.((((....)))).)) | -15.5 kcal/mol | 58.5 °C
63 | GGAGCGGGAAACCACTCC ((((.((....)).)))) | -34.7 kcal/mol | 49.2 °C
64 | GGAGCTACGAAAGTATCC (((..(((....)))))) | -5.61 kcal/mol | 19.7 °C
65 | GGAGCTCCGAAAGGATCC (((..(((....)))))) | -10.9 kcal/mol | 30.5 °C
66 | GGAGCTGGAAACAGCTTC (.(((((....))))).) | -26.4 kcal/mol | 53.1 °C
67 | GGAGGAACGAAAGTTTCC (((..(((....)))))) | -16.2 kcal/mol | 30.4 °C
68 | GGAGGACGAAAGTCGTCC (((.(((....))).))) | -28.9 kcal/mol | 59.4 °C
